# Calls of active or inactive are those of the source. The calls are words filed in the database; no cut-off is given here.
# Experiments:
# [1] = Thermal stability of the compound assessed as compound isomerization at 80 degC after 20 hrs; format: physicochemical
# Method in brief: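 Cis and trans isomers held at 80 °C for 20 h and checked for thermal isomerization. Isomers were generated with a 300 W xenon lamp at 25 °C, 2 cm from the source: 410 nm (103 mW/cm2) or 310 nm (81 mW/cm2), 2 min each. Isomer content measured by HPLC peak area.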
# Nucleic Acid [2] = assay: Binding affinity to Aequorea victoria GFP mRNA in insect cell extract assessed as mRNA translational efficiency at 4.8 mM irradiated with 410 nm monochromatic light for 2 mins measured after 10 hrs by fluorescence assay; format: nucleic-acid assay
# Method in brief: (§1)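 Capped GFP mRNA made by in vitro T7 transcription (37 °C, 4 h; poly(A)30 template), DNase-digested and purified, then translated in insect cell extract. Before translation the mixture was irradiated at room temperature for 2 min at 410 nm (cis to trans) or 310 nm (trans to cis). GFP read by fluorescence.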
# Nucleic Acid [3] = assay: Binding affinity to Aequorea victoria GFP mRNA in insect cell extract assessed as inhibition of mRNA translation at 4.8 mM irradiated with 310 nm monochromatic light for 2 mins measured after 10 hrs by fluorescence assay; format: nucleic-acid assay; method in brief: as §1
# Nucleic Acid [4] = assay: Binding affinity to Aequorea victoria GFP mRNA in insect cell extract assessed as increase in mRNA translation at 4.8 mM irradiated with 310 nm monochromatic light for 2 mins measured up to 60 mins by time course fluorescence assay; format: nucleic-acid assay
# Method in brief: (§2)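 GFP mRNA capped at the 5' end during in vitro T7 transcription (37 °C, 4 h; PCR template carrying a 30-base poly(A) tail), then DNase-treated and purified. Translated in insect cell extract. Sample irradiated 2 min at 310 nm at 0 and 130 min and 2 min at 410 nm at 60 min. GFP fluorescence (ex 480 nm, em 509 nm) recorded over time, with normal-capped mRNA run alongside.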
# Nucleic Acid [5] = assay: Binding affinity to Aequorea victoria GFP mRNA in insect cell extract assessed as increase in mRNA translation at 4.8 mM irradiated with 310 nm monochromatic light for 2 mins measured after 130 mins by time course fluorescence assay; format: nucleic-acid assay; method in brief: as §2
# Nucleic Acid [6] = assay: Binding affinity to Aequorea victoria GFP mRNA in insect cell extract assessed as inhibition of mRNA translation at 4.8 mM irradiated with 410 nm monochromatic light for 2 mins measured after 10 hrs by fluorescence assay; format: nucleic-acid assay; method in brief: as §1
# Nucleic Acid [7] = assay: Binding affinity to Aequorea victoria GFP mRNA in insect cell extract assessed as mRNA translational efficiency at 4.8 mM irradiated with 410 nm monochromatic light for 2 mins measured after 10 hrs by fluorescence assay relative to normal-capped mRNA; format: nucleic-acid assay; method in brief: as §1
Structure (SMILES),Stability [1],inhibition (Nucleic Acid [3]),further results
CCN(CC)CC.CCN(CC)CC.C[n+]1c(/C=C/c2ccccc2)n([C@@H]2O[C@H](COP(=O)([O-])OP(=O)(O)OP(=O)(O)OC[C@H]3O[C@@H](n4cnc5c(=O)[nH]c(N)nc54)[C@H](O)[C@@H]3O)[C@@H](O)[C@H]2O)c2nc(N)[nH]c(=O)c21,Stable,–,–
CCN(CC)CC.CCN(CC)CC.C[n+]1c(/C=C\c2ccc3ccccc3c2)n([C@@H]2O[C@H](COP(=O)(O)OP(=O)(O)OP(=O)([O-])OC[C@H]3O[C@@H](n4cnc5c(=O)[nH]c(N)nc54)[C@H](O)[C@@H]3O)[C@@H](O)[C@H]2O)c2nc(N)[nH]c(=O)c21,Stable,–,Activity (Nucleic Acid [2]): Active
CCN(CC)CC.CCN(CC)CC.C[n+]1c(/C=C/c2ccc3ccccc3c2)n([C@@H]2O[C@H](COP(=O)([O-])OP(=O)(O)OP(=O)(O)OC[C@H]3O[C@@H](n4cnc5c(=O)[nH]c(N)nc54)[C@H](O)[C@@H]3O)[C@@H](O)[C@H]2O)c2nc(N)[nH]c(=O)c21,Stable,Active,Activity (Nucleic Acid [4]): inactive; Activity (Nucleic Acid [5]): inactive
CCN(CC)CC.CCN(CC)CC.C[n+]1c(/C=C\c2ccc3c(c2)Cc2ccccc2-3)n([C@@H]2O[C@H](COP(=O)(O)OP(=O)(O)OP(=O)([O-])OC[C@H]3O[C@@H](n4cnc5c(=O)[nH]c(N)nc54)[C@H](O)[C@@H]3O)[C@@H](O)[C@H]2O)c2nc(N)[nH]c(=O)c21,Stable,–,inhibition (Nucleic Acid [6]): Active
CCN(CC)CC.CCN(CC)CC.C[n+]1c(/C=C/c2ccc3c(c2)Cc2ccccc2-3)n([C@@H]2O[C@H](COP(=O)([O-])OP(=O)(O)OP(=O)(O)OC[C@H]3O[C@@H](n4cnc5c(=O)[nH]c(N)nc54)[C@H](O)[C@@H]3O)[C@@H](O)[C@H]2O)c2nc(N)[nH]c(=O)c21,Stable,Active,–
CCN(CC)CC.CCN(CC)CC.C[n+]1c(/C=C\c2ccccc2)n([C@@H]2O[C@H](COP(=O)([O-])OP(=O)(O)OP(=O)(O)OC[C@H]3O[C@@H](n4cnc5c(=O)[nH]c(N)nc54)[C@H](O)[C@@H]3O)[C@@H](O)[C@H]2O)c2nc(N)[nH]c(=O)c21,Stable,–,fold change (FC) (Nucleic Acid [7]): 2.2

# — ChEMBL document CHEMBL2146423, “Photoresponsive 5'-cap for the reversible photoregulation of gene expression” (Bioorg Med Chem Lett, 2011)
